Assay [1] relates to HUVEC. Put plainly: Growth inhibition of HUVEC by MTT assay. The assay is classed as functional. The following applies: Homo sapiens.
Assay [2] concerns DU-145. Put plainly: Growth inhibition of human DU145 cells by MTT assay. The assay is classed as functional.
Another assay deals with A549. Put plainly: Growth inhibition of human A549 cells by MTT assay. Type of assay: functional.
Assay [3] has as its target T1, Histone deacetylase 7 (Homo sapiens) (UniProt Q8WUI4).
T1 sequence (whole entry): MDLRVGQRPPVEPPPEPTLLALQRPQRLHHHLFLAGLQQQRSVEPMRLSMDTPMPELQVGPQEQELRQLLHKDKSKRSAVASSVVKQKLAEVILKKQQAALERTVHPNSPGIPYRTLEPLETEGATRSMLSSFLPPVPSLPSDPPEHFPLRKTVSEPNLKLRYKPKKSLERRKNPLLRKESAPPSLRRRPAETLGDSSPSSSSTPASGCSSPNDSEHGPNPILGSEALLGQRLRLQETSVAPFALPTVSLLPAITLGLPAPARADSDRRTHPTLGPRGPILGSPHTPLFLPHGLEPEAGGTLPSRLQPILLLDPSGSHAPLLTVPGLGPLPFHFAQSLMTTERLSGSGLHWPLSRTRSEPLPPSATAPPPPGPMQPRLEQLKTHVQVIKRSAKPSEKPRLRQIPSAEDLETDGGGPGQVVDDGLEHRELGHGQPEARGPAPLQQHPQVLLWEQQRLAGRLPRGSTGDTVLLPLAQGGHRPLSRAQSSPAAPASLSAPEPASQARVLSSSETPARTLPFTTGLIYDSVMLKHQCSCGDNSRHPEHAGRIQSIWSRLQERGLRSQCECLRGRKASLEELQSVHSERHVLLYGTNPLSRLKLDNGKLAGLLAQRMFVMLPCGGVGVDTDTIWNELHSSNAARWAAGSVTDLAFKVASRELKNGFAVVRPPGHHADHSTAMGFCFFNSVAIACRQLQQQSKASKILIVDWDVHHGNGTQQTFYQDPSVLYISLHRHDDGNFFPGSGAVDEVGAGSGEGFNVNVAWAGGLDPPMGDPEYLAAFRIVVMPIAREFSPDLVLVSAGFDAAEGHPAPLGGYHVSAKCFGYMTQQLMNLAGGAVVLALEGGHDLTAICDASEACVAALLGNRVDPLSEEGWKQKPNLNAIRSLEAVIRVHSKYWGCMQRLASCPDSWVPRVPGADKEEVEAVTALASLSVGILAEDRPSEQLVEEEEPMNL
Nature of the assay: Inhibition of human recombinant HDAC7 at 10 uM incubated for 10 mins prior to substrate addition measured after 60 mins by spectrophotometric analysis. An outline of the steps:
(§1)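 Enzyme IC50 values are means of three experiments, with SAHA run as the positive control. Absence of activity was judged at 10 μM.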

Assay [4] has as its system HeLa. Put plainly: Growth inhibition of human HeLa cells by MTT assay. Type of assay: functional.
Assay [5] deals with A-431. Put plainly: Growth inhibition of human A431 cells by MTT assay. The assay is classed as functional.
In assay [6] the test system is BGC-823. Put plainly: Growth inhibition of human BGC823 cells by MTT assay. The assay is classed as functional.
Assay [7] concerns HT-1080. Put plainly: Growth inhibition of human HT1080 cells by MTT assay. The following applies: Homo sapiens, HT-1080. The assay is classed as functional. A digest of the protocol: (§2)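 MTT cell growth read-out, with SAHA as the positive control. GI50 values are means of three experiments. 10 μM was the concentration tested for scoring absence of activity.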
The target of assay [8] is T2, Histone deacetylase 1 (Homo sapiens, UniProt Q13547). Nature of the assay: Inhibition of human recombinant HDAC1 incubated for 10 mins prior to substrate addition measured after 60 mins by spectrophotometric analysis.
Assay [9] addresses T2, Histone deacetylase 1. Put plainly: Inhibition of human recombinant HDAC1 at 10 uM incubated for 10 mins prior to substrate addition measured after 60 mins by spectrophotometric analysis. A digest of the protocol: as §1
Assay [10] has as its system HT-1080. Nature of the assay: Growth inhibition of human HT1080 cells at 10 uM by MTT assay. The assay is classed as functional, cell-based. A digest of the protocol: as §2
Assay [11] has as its system HUVEC. Put plainly: Growth inhibition of HUVEC at 10 uM by MTT assay. Type of assay: functional, cell-based. The following applies: Homo sapiens. A digest of the protocol:
as §2

The subject of assay [12] is HeLa. Nature of the assay: Growth inhibition of human HeLa cells at 10 uM by MTT assay. Type of assay: functional, cell-based. A digest of the protocol:
as §2

Assay [13] deals with A-431. Put plainly: Growth inhibition of human A431 cells at 10 uM by MTT assay. The assay is classed as functional, cell-based. A digest of the protocol:
as §2

For assay [14], the system named is DU-145. Put plainly: Growth inhibition of human DU145 cells at 10 uM by MTT assay. The assay is classed as functional, cell-based. An outline of the steps:
as §2

In assay [15] the test system is BGC-823. Put plainly: Growth inhibition of human BGC823 cells at 10 uM by MTT assay. The assay is classed as functional, cell-based. An outline of the steps: as §2

The source made the active and inactive calls. No cut-off for these calls is given here.

T2 sequence (Q13547 whole entry): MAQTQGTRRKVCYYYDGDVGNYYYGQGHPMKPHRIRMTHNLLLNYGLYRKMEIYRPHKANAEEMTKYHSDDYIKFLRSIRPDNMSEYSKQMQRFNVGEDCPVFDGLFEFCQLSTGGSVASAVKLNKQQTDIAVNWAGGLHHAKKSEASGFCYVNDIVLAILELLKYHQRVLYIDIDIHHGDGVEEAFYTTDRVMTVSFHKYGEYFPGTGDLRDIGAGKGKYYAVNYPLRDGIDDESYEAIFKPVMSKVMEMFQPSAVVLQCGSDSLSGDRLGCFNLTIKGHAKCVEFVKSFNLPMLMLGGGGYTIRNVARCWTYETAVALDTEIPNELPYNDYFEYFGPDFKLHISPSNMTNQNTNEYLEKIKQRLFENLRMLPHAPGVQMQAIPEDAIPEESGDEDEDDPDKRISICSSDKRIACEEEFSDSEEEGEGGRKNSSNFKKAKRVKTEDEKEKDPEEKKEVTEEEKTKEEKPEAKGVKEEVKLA

Take `O=C(CCCCc1cn(Cc2ccc(-c3ccccc3)cc2)nn1)NO`: the GI50 in the assay on HUVEC [1] was determined as 5480 nM; with DU-145 [2], 1210 nM; with A549, 2150 nM; with HeLa [4] it was 3720 nM; in the assay with A-431 [5], 2990 nM; with BGC-823 [6], 1800 nM. The same molecule gave a GI50 in the assay on HT-1080 [7] of 2690 nM. For the same molecule, the inhibition entry in assay [3] is “inactive”. Also, the IC50 on Histone deacetylase 1 [8] came to 202 nM.

As for `O=C(CCCCc1cn(Cc2cccc(-c3ccccc3)c2)nn1)NO`, the GI50 in the assay on HUVEC [1] came out at 1130 nM; in the assay on DU-145 [2], 1190 nM; in the assay with A549, 1470 nM; in the assay with HeLa [4], 3850 nM; in the assay with A-431 [5], 4650 nM; in the assay on BGC-823 [6], 3050 nM. This molecule showed a GI50 in the assay with HT-1080 [7] of 3140 nM. In assay [3], the inhibition result was “inactive”. For the same molecule, on Histone deacetylase 1 [8], the IC50 is 58 nM.

For the molecule `O=C(CCCCc1cn(Cc2c(Br)cc(Br)cc2Br)nn1)NO`, the inhibition result (in [3]; on Histone deacetylase 1 [9]) was “inactive” each time.

For `O=C(CCCCn1cc(-c2ccccc2)nn1)NO`, the “growth inhibition (GI)” value in the assay on HT-1080 [10], with HUVEC [11], in the assay with HeLa [12], in the assay on A-431 [13], in the assay with DU-145 [14] and in the assay on BGC-823 [15] was “inactive” throughout. The GI50 with A549 stood at 7690 nM. Also, on Histone deacetylase 1 [8], the IC50 amounted to 5130 nM.

The values are drawn from ChEMBL document CHEMBL2380293, “Design, synthesis, and biological evaluation of novel histone deacetylase 1 inhibitors through click chemistry” (Bioorg Med Chem Lett, 2013).
